From ChEMBL document CHEMBL1121739, “Inhibition of human acrosin by monosaccharides and related compounds: structure-activity relationships” (J Med Chem, 1981) come the findings set out here.

In general, inhibition refers to the drop in the measured response relative to a control, in per cent.

Acrosin (Homo sapiens), sequence (P10323 20-42 limits assumed): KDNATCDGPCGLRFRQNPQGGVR
Acrosin (Homo sapiens), sequence (P10323 43-343 limits assumed): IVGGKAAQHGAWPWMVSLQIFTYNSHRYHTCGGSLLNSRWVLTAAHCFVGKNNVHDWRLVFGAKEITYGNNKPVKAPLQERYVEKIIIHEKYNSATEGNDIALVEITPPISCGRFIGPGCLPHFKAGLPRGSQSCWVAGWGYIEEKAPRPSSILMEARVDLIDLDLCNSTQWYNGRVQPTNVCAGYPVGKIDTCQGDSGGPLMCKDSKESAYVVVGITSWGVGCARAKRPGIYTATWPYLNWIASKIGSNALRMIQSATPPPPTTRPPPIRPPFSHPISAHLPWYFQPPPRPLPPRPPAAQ

The first assay concerns the target Acrosin (Homo sapiens) (UniProt P10323). The assay is described as follows: Compound was tested for inhibition of Human acrosin by ketohexoses. The conditions noted are these: concentration not given here. The essentials:
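Purified human α-acrosin from acetic acid extracts of frozen sperm, run through Sephadex G-150 and CM-cellulose. Sugars at 200 mM were preincubated with the enzyme for 5 min at ambient temperature in 50 mM sodium phosphate, pH 7.5. Reaction started with 5×10^-5 M BAEE or 3×10^-4 M BAPA; hydrolysis followed at 253 nm. Percent inhibition versus inhibitor-free control, mean ± SE of 3–6 determinations.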
Regarding `O=P(O)(O)OC[C@H]1O[C@](O)(CO)[C@@H](O)[C@@H]1O`, the inhibition was determined as 32%.
Same read-out and setting: the value for `OCC1(O)OCC(O)C(O)C1O` (centres undefined) was 58%; that for `O=C(CO)C(O)C(O)C(O)CO` (centres undefined) was 18%.
Take `O=C(CO)[C@@H](O)[C@H](O)[C@H](O)CO`: the inhibition came to 66%.

Another assay has the same target. Nature of the assay: Compound was tested for inhibition of Human acrosin by aldoses.
Conditions: not given
The essentials: (§1)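 Homologous aldoses or ketoses of different carbon chain lengths were each tested at 100 mM against purified human α-acrosin. The enzyme was preincubated with sugar for 5 min at ambient temperature, pH 7.5, with 3×10^-4 M BAPA as substrate and hydrolysis read spectrophotometrically at 253 nm. Results are % inhibition of control activity, as mean ± SE with n given.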
With `OC[C@H]1OC(O)[C@@H](O)[C@@H](O)[C@@H]1O` (some centres undefined), the inhibition was found to be 48%.
Compound `O=CC(O)C(O)CO` (centres undefined) returned an inhibition of 40%.
The same measure, in the same setting: with `OC1OC[C@@H](O)[C@@H](O)[C@@H]1O` (some centres undefined) the figure was 36%.

The target is the same in the next assay. The assay is described as follows: Compound was tested for inhibition of Human acrosin by ketoses. The conditions noted are these: concentration not given here. The essentials: as §1
As to `O=C(CO)CO`, the inhibition came to 15%.
Still for that read-out and setting: the value for `O=C(CO)C(O)C(O)CO` (centres undefined) was 38%.
Still for that read-out and setting: the value for `OC[C@H]1OC(O)(CO)[C@@H](O)[C@@H](O)[C@@H]1O` (some centres undefined) was 41%; that for `O=C(CO)[C@@H](O)[C@H](O)[C@H](O)CO` was 47%.

The target is the same in the next assay. Nature of the assay: Compound was tested for inhibition of Human acrosin by polyols. To be noted: concentration not given here.
For the compound `O[C@H]1[C@H](O)[C@@H](O)[C@H](O)[C@@H](O)[C@H]1O`, the inhibition was determined as 30%.
The same measure, in the same setting: the value for `OC[C@@H](O)[C@@H](O)[C@H](O)[C@@H](O)CO` was 38%.
`OC[C@@H](O)[C@@H](O)[C@H](O)[C@H](O)CO` registered an inhibition of 29%.
Same read-out and setting: with `OCC(O)CO` the figure was 28%.

For the next assay the target is unchanged. Nature of the assay: Compound was tested for inhibition of Human acrosin by aldopentoses. Also on record: concentration or dose not given beside the values. The conditions noted are these: concentration not given here. The essentials:
(§2)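 Purified human α-acrosin (acetic acid extract of frozen sperm, then Sephadex G-150 and CM-cellulose). Sugar at 200 mM was preincubated with enzyme for 5 min at ambient temperature in 50 mM sodium phosphate, pH 7.5. The reaction was started with 5×10^-5 M BAEE or 3×10^-4 M BAPA and followed at 253 nm. Results are % inhibition of the no-inhibitor control rate, as mean ± SE.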
The compound `OC1OC[C@H](O)[C@H](O)[C@H]1O` (some centres undefined) came in with an inhibition of 65%.
The compound `OC1OC[C@H](O)[C@@H](O)[C@@H]1O` (some centres undefined) displayed an inhibition of 40%.
Same read-out and setting: with `OC[C@H]1O[C@H](O)[C@H](O)[C@@H]1O` the figure was 65%.
The same measure, in the same setting: the value for `O[C@@H]1[C@H](O)[C@@H](O)OC[C@H]1O` (stereo in doubt; form 2) was 35%; that for `OC1OC[C@@H](O)[C@@H](O)[C@@H]1O` (some centres undefined) was 50%; that for `O=C[C@H](O)[C@@H](O)[C@H](O)CO` was 37%.
On the same count and under the same terms, with `O[C@@H]1[C@H](O)[C@@H](O)OC[C@H]1O` (stereo in doubt; form 1) the figure was 50%.

The target is the same in another assay. Nature of the assay: Compound was tested for inhibition of Human acrosin by aldohexoses. More on the design: concentration or dose not given beside the values. To be noted: concentration not given here. The essentials: as §2
`OC[C@H]1OC(O)[C@@H](O)[C@@H](O)[C@@H]1O` (some centres undefined): the inhibition is 60%.
Still for that read-out and setting: the value for `OC[C@@H]1OC(O)[C@@H](O)[C@H](O)[C@H]1O` (some centres undefined) was 0%; that for `OC[C@H]1OC(O)[C@H](O)[C@@H](O)[C@@H]1O` (some centres undefined) was 28%; that for `OC[C@H]1OC(O)[C@H](O)[C@H](O)[C@H]1O` (some centres undefined) was 0%.
Still for that read-out and setting: the value for `C[C@H](O)[C@@H](O)[C@@H](O)[C@H](O)C=O` was 20%; that for `OC[C@H]1O[C@@H](O)[C@H](O)[C@@H](O)[C@H]1O` (stereo in doubt; form 1) was 34%.
With `C[C@H]1OC(O)[C@H](O)[C@@H](O)[C@H]1O` (some centres undefined), the inhibition was 62%.
Compound `OC[C@H]1O[C@@H](O)[C@H](O)[C@@H](O)[C@H]1O` (stereo in doubt; form 2) registered an inhibition of 12%.

The target is the same in the next assay. The assay is described as follows: Compound was tested for inhibition of Human acrosin by phosphorylated monosaccharides. Also on record: concentration or dose not given beside the values. The conditions noted are these: concentration not given here. The essentials:
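Phosphorylated sugars, as barium salts in the D configuration, were tested at 100 mM, limited by solubility; the parent sugars were also run at 100 mM. Each was preincubated 5 min with purified human α-acrosin before adding BAEE or BAPA. The spectrophotometric 253 nm assay measured % inhibition relative to a no-inhibitor control.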
The compound `OC[C@H]1O[C@H](O)[C@H](O)[C@@H]1O` gave an inhibition of 45%.
The same measure, in the same setting: the value for `O=P(O)(O)OC[C@H]1O[C@](O)(CO)[C@@H](O)[C@@H]1O` was 7%.
Turning to `O=P(O)(O)OC1O[C@H](CO)[C@H](O)[C@H](O)[C@H]1O` (some centres undefined), the inhibition stood at 3%.
As to `O=P(O)(O)OC[C@H]1OC(O)[C@H](O)[C@@H](O)[C@H]1O` (some centres undefined), the inhibition is 10%.
Same read-out and setting: with `O=P(O)(O)OC[C@H]1OC(O)(COP(=O)(O)O)[C@@H](O)[C@@H]1O` (some centres undefined) the figure was 18%; with `O=P(O)(O)OC[C@@]1(O)O[C@H](CO)[C@@H](O)[C@@H]1O`, 9%; with `O=P(O)(O)OC[C@H]1O[C@H](O)[C@H](O)[C@@H]1O`, 15%.
On the same count and under the same terms, the value for `O=C(CO)[C@@H](O)[C@H](O)[C@H](O)CO` was 46%; that for `O=C[C@H](O)[C@@H](O)[C@@H](O)[C@H](O)CO` was 0%.
